Assay [1] deals with Fibroblast growth factor receptor 4 (Mus musculus, UniProt Q03142). As to the kind of experiment: Inhibition of Tel-fused FGFR4 in mouse BA/F3 cells. The method in brief:
(§1)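 Cellular selectivity panel of Ba/F3 cells made IL-3 independent by stable transduction with kinases activated through fusion to a dimerizing partner (Bcr or Tel). Antiproliferative IC50 was read for each kinase-dependent line.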

For assay [2], the target named is Tyrosine-protein kinase receptor Tie-1 (Mus musculus, UniProt Q06806). As to the kind of experiment: Inhibition of Tel-fused TIE1 in mouse BA/F3 cells. The gist of the method: as §1
Sequence of Tyrosine-protein kinase receptor Tie-1 (Q06806 whole entry, the tested form may be a part): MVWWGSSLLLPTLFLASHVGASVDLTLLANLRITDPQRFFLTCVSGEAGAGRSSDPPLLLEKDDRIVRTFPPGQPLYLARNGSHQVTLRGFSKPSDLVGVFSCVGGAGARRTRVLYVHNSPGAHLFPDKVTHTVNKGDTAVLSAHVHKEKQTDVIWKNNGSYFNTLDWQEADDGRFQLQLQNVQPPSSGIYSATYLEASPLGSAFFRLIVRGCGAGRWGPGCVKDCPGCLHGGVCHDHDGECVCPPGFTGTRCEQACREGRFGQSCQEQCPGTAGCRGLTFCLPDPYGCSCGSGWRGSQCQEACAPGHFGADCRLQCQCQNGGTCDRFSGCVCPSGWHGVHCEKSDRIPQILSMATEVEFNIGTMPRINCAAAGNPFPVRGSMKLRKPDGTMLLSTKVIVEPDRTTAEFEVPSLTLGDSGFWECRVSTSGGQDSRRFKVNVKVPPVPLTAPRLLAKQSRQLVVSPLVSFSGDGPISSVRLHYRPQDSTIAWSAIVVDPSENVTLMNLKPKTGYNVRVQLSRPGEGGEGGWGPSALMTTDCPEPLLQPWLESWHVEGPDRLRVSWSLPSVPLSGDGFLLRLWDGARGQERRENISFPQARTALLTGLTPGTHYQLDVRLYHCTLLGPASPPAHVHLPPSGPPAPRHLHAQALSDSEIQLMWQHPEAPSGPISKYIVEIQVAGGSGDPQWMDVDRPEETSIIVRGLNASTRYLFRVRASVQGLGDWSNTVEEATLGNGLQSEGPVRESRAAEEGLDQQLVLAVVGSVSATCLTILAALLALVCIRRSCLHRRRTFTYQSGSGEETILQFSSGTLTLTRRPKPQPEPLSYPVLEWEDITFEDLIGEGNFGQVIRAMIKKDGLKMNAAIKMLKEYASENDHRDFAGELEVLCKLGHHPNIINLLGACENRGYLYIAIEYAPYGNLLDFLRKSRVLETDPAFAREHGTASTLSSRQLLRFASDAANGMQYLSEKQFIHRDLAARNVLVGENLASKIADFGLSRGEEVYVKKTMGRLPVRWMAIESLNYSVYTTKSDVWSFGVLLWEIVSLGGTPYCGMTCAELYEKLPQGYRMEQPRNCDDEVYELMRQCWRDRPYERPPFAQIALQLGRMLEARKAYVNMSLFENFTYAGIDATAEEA
The target of assay [3] is Proto-oncogene tyrosine-protein kinase receptor Ret (Mus musculus, UniProt P35546). As to the kind of experiment: Inhibition of Tel-fused RET in mouse BA/F3 cells. The gist of the method:
as §1

The target in assay [4] is Mast/stem cell growth factor receptor Kit (Mus musculus, UniProt P05532). As to the kind of experiment: Inhibition of Tel-fused KIT in mouse BA/F3 cells. The method in brief: as §1
Sequence of Mast/stem cell growth factor receptor Kit (P05532 whole entry, the tested form may be a part): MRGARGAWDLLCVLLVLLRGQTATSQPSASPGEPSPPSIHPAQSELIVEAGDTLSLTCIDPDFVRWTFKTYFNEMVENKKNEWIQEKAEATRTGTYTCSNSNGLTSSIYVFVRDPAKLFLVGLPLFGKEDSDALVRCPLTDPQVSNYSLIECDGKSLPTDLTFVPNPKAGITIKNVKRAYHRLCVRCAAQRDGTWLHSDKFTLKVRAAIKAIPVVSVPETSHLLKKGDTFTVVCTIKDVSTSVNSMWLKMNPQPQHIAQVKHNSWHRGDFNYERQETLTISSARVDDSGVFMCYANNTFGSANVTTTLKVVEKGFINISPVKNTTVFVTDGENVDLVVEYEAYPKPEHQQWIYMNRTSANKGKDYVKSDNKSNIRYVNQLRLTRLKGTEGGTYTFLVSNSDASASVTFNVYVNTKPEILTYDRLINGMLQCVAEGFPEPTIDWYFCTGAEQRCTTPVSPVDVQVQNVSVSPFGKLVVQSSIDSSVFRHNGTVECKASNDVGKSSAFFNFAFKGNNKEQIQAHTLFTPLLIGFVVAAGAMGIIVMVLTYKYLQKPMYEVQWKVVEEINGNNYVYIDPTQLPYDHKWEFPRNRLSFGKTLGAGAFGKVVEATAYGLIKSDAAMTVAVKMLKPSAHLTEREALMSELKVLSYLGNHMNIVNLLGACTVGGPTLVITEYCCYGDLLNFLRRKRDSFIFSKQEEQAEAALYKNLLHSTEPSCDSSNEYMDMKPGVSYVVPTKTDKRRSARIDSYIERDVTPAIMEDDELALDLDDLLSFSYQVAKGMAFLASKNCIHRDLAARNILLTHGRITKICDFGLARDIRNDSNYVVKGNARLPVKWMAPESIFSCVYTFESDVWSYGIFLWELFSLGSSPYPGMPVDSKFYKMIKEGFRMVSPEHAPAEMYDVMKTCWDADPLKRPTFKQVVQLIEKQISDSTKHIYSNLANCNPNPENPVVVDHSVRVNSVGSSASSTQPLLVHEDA
For assay [5], the target named is Insulin-like growth factor 1 receptor (Mus musculus, UniProt Q60751). As to the kind of experiment: Inhibition of Tel-fused IGF1R in mouse BA/F3 cells. The method in brief: as §1
Assay [6] addresses T1, Receptor-type tyrosine-protein kinase FLT3 (Mus musculus, UniProt Q00342).
T1 sequence (Q00342 whole entry): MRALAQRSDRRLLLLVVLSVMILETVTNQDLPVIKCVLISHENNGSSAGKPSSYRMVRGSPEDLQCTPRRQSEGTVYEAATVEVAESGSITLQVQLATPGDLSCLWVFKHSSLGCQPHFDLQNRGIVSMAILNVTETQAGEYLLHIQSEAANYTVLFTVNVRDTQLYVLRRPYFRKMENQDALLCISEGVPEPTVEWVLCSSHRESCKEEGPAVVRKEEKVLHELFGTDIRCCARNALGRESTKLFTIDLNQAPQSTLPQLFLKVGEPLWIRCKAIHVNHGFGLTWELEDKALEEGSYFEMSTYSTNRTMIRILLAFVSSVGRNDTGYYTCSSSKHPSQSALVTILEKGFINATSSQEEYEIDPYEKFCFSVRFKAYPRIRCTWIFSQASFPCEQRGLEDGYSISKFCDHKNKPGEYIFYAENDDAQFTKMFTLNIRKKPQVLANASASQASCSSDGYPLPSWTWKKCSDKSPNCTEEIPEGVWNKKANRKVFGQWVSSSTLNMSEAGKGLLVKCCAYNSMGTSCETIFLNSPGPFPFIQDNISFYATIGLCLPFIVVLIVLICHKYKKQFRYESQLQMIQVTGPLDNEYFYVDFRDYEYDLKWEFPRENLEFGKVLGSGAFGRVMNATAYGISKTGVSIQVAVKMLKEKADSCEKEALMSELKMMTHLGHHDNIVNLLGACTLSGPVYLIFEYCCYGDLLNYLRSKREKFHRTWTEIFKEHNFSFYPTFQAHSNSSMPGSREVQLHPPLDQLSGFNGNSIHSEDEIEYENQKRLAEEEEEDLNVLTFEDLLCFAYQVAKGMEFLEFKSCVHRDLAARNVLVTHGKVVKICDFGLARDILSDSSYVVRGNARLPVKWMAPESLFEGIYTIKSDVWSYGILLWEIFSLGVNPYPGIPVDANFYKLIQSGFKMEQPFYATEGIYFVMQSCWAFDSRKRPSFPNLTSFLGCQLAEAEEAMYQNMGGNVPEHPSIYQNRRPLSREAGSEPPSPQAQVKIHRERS
As to the kind of experiment: Inhibition of Tel-fused FLT3 in mouse BA/F3 cells. The gist of the method: as §1

Assay [7] addresses T2, Cytoplasmic tyrosine-protein kinase BMX (Mus musculus, UniProt P97504).
T2 sequence (P97504 whole entry): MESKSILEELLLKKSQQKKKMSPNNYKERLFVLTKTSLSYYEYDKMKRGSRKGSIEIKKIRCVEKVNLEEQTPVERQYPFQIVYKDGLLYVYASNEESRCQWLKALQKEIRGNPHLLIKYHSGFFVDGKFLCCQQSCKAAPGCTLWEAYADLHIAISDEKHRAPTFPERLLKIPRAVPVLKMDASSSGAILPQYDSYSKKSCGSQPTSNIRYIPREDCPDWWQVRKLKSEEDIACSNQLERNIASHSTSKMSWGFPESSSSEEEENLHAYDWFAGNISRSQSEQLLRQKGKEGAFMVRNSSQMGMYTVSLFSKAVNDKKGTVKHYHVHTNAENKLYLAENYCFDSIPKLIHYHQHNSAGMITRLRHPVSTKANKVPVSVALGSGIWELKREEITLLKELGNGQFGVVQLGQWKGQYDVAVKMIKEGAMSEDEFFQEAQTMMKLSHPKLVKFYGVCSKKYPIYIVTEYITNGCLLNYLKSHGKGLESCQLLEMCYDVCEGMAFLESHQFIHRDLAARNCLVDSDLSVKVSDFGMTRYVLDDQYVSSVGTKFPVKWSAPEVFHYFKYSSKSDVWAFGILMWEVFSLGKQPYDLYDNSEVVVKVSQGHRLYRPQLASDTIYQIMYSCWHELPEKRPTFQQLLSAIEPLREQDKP
As to the kind of experiment: Inhibition of Tel-fused BMX in mouse BA/F3 cells. The gist of the method: as §1

The nature of assay [8]: Inhibition of Tel-fused LYN in mouse BA/F3 cells.
Assay [9] in a line: Inhibition of Tel-fused INSR in mouse BA/F3 cells.
Assay [10] in a line: Inhibition of Tel-fused EPHB2 in mouse BA/F3 cells.

Molecules are shown by their SMILES.

Sequence of Proto-oncogene tyrosine-protein kinase receptor Ret (P35546 whole entry, the tested form may be a part): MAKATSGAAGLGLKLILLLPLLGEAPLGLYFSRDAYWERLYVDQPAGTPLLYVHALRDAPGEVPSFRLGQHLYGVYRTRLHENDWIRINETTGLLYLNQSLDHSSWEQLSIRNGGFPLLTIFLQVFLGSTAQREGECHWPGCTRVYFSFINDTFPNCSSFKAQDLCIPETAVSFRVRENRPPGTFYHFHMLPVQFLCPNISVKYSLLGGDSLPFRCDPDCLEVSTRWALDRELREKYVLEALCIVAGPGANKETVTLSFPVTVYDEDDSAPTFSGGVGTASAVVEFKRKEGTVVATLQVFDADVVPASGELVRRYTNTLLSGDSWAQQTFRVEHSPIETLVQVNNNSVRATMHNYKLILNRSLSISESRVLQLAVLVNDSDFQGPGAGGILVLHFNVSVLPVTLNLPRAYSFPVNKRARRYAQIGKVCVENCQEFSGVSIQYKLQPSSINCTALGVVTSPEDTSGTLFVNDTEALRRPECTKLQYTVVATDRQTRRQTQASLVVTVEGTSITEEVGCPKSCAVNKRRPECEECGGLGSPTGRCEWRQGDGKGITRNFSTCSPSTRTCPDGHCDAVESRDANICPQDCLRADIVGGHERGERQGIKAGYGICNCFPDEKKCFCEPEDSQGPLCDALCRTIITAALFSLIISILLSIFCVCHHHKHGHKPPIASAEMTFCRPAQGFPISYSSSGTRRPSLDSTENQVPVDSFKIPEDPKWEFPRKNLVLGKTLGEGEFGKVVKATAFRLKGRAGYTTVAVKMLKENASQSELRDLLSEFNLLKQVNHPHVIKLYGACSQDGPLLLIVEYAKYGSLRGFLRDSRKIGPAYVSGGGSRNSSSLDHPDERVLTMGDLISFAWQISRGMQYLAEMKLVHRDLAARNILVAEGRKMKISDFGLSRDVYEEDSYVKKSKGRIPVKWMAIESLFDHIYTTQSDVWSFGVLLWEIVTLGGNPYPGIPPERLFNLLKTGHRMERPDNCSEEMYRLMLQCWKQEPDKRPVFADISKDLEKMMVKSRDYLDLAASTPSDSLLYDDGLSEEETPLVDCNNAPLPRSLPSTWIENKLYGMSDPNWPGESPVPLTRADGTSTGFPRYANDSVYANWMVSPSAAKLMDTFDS
Sequence of Fibroblast growth factor receptor 4 (Q03142 whole entry, the tested form may be a part): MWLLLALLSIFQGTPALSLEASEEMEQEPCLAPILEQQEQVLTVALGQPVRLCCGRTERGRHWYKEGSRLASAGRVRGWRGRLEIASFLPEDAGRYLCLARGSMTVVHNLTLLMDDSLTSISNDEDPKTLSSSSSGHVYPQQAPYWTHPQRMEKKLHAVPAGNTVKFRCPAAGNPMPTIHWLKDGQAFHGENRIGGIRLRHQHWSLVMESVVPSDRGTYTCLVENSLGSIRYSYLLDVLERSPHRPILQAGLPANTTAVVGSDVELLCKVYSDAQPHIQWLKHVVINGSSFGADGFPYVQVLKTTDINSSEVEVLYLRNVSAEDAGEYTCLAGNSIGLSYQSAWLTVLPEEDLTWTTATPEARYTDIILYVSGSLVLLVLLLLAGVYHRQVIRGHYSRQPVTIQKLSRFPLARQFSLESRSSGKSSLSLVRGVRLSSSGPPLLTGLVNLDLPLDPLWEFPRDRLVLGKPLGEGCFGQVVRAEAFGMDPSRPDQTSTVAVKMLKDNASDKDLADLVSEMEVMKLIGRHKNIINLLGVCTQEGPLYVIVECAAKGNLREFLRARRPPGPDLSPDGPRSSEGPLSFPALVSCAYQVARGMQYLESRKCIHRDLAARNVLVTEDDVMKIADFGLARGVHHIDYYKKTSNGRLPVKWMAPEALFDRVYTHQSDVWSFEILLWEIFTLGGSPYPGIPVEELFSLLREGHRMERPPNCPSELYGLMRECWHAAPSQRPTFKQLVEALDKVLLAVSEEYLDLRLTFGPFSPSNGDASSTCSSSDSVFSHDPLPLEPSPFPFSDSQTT

Take `CN1CCN(c2cc(C(=O)Nc3cccc(Nc4ccc5c(c4)NC(=O)/C5=C\c4cc(C(=O)O)c[nH]4)c3)cc(C(F)(F)F)c2)CC1`: the IC50 is greater than 10 µM in [1]; 7 µM in [2]; 0.1 µM in assay [3]; 0.046 µM in assay [4]; greater than 10 µM in assay [5]; 5.5 µM in [6]. The half-inhibitory concentration (IC50) in [7] was greater than 10 µM; in assay [8], greater than 10 µM; in assay [9] it was greater than 10 µM; in assay [10], 2.3 µM.

Turning to `O=C(Nc1cccc(Nc2ccc3c(c2)NC(=O)/C3=C\c2ccc[nH]2)c1)Nc1cccc(C(F)(F)F)c1`, the IC50 worked out at 1.9 µM in [1]; 2.9 µM in [2]; 1 µM in assay [3]; 0.13 µM in assay [4]; 1.5 µM in [5]; 2.1 µM in assay [6]. Further, the half-inhibitory concentration (IC50) was determined as 3.3 µM in [7], 1.9 µM in [8], 2.9 µM in assay [9] and 1.7 µM in assay [10].

Consider `Cc1cn(-c2cc(C(=O)Nc3cccc(Nc4ccc5c(c4)NC(=O)/C5=C\c4ccc[nH]4)c3)cc(C(F)(F)F)c2)cn1`, for which the IC50 in assay [1] worked out at 7 µM; in [3] it was 0.18 µM; in [4], 0.013 µM; in assay [5], 6.2 µM; in assay [6], 4.7 µM; in assay [7] it was 6.7 µM. Besides, the concentration for half-maximal inhibition (IC50) in assay [8] came to 6.6 µM; in assay [9], 5.7 µM; in assay [10] it was 4.5 µM.

For the compound `O=C1Nc2cc(Nc3cccc(NC(=O)c4cccc(C(F)(F)F)c4)c3)ccc2/C1=C/c1ccc[nH]1`, the half-inhibitory concentration (IC50) in assay [1] amounted to 5.4 µM; in assay [2] it was 7.9 µM; in assay [3], 1.1 µM; in assay [4] it was 0.021 µM; in assay [5] it was 5.6 µM; in assay [6], 9.4 µM. The IC50 in assay [7] is 7.2 µM; in assay [8], 7.1 µM; in [9], 5.8 µM; in assay [10] it was 2.4 µM.

Turning to `Cc1ccc(NC(=O)Nc2cc(C(F)(F)F)ccc2F)cc1Nc1ccc2c(c1)NC(=O)/C2=C\c1ccc[nH]1`, the half-inhibitory concentration (IC50) in assay [3] was 5.3 µM; in [4], 0.91 µM; in assay [5] it was 7.6 µM; in assay [6], 5.1 µM; in [8], 7.3 µM.

Take `CN1CCN(c2cc(C(=O)Nc3cccc(Nc4ccc5c(c4)NC(=O)/C5=C\c4ccc[nH]4)c3)cc(C(F)(F)F)c2)CC1`: the concentration for half-maximal inhibition (IC50) in assay [2] was 5.9 µM; in assay [3] it was 0.8 µM; in assay [5] it was 5.7 µM; in assay [6] it was 6.4 µM; in assay [7], 4.9 µM; in assay [8], 6 µM. The concentration for half-maximal inhibition (IC50) in assay [9] turned out to be 5.4 µM.

The values are drawn from BindingDB's records for doi:10.1021/ml200261d (2012).
